Measurements from ChEMBL document CHEMBL1177711, “Novel quinolizidinyl derivatives as antiarrhythmic agents: 2. Further investigation” (J Med Chem, 2010).

Experiments:
[1] = Negative inotropic activity against potassium-induced contraction in guinea pig left atrium assessed as decrease in developed tension; format: functional, tissue-based; conditions: Cavia porcellus, Cardiac atrium
[2] = Antiarrhythmic activity in sinusoidal alternating current-induced guinea pig left atrium assessed as increase in current strength at which extra beats occur at 10 uM measured every 30 mins; format: functional, Cavia porcellus, Cardiac atrium
Procedure, shortened: (§1)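 Isolated guinea pig left atria, electrically driven at 1 Hz, were exposed to sinusoidal alternating current to induce arrhythmia. The read-out was the rise in the ac-arrhythmia threshold over concentrations up to 100 μM.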

[3] = test system: Aorta; assay: Vasorelaxant activity in potassium depolarized guinea pig aortic strip assessed as inhibition of calcium-induced contraction at 50 uM; format: functional; conditions: Cavia porcellus
[4] = Negative chronotropic activity against potassium-induced contraction in guinea pig left atrium assessed as decrease atrial rate at 10 uM relative to control; format: functional, Cavia porcellus, Cardiac atrium; parameters: scale not given: the % may be the effect or the level left
[5] = Negative inotropic activity against potassium-induced contraction in guinea pig left atrium assessed as decrease in developed tension at 1 uM relative to control; format: functional, Cavia porcellus, Cardiac atrium; parameters: scale not given: the % may be the effect or the level left
[6] = Cardioprotective effect in Langendorff perfused guinea pig spontaneously beating […] assessed as intraventicular conduction time at 0.1 uM (RVb = 19 to 24 +/- 1 to 2 ms); format: functional; conditions: Cavia porcellus
Procedure, shortened: (§2)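 Whole guinea pig hearts were Langendorff-perfused and their ECG recorded at graded concentrations. Intervals read were PR (atrioventricular conduction time), QT (ventricular action potential duration) and QRS (intraventricular conduction time).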

[7] = Antiarrhythmic activity in sinusoidal alternating current-induced guinea pig left atrium assessed as increase in current strength at which extra beats occur at 100 uM measured every 30 mins; format: functional, Cavia porcellus, Cardiac atrium; procedure, shortened: as §1
[8] = test system: Heart; assay: Cardioprotective effect in Langendorff perfused guinea pig spontaneously beating […] assessed as heart rat at 1 uM (RVb = 175 to 190 +/- 5 to 11 bpm); format: functional, Cavia porcellus
[9] = Negative inotropic activity against potassium-induced contraction in guinea pig left atrium assessed as decrease in developed tension at 50 uM relative to control; format: functional, Cavia porcellus, Cardiac atrium; parameters: scale not given: the % may be the effect or the level left
[10] = Cardioprotective effect in Langendorff perfused guinea pig spontaneously beating […] assessed as intraventicular conduction time at 0.01 uM (RVb = 19 to 24 +/- 1 to 2 ms); format: functional; conditions: Cavia porcellus; procedure, shortened: as §2
[11] = test system: Heart; assay: Cardioprotective effect in Langendorff perfused guinea pig spontaneously beating […] assessed as heart rat at 0.1 uM (RVb = 175 to 190 +/- 5 to 11 bpm); format: functional, Cavia porcellus
[12] = Cardioprotective effect in Langendorff perfused guinea pig spontaneously beating […] assessed as duration of ventricular action potential at 10 uM (RVb = 140 to 161 +/- 2 to 8 ms); format: functional, Cavia porcellus, Cardiac ventricle; procedure, shortened: as §2
[13] = Cardioprotective effect in Langendorff perfused guinea pig spontaneously beating […] assessed as atrioventicular conduction time at 0.1 uM (RVb = 50 to 55 +/- 1 to 4 ms); format: functional; conditions: Cavia porcellus; procedure, shortened: as §2
[14] = Cardioprotective effect in Langendorff perfused guinea pig spontaneously beating […] assessed as duration of ventricular action potential at 0.001 uM (RVb = 140 to 161 +/- 2 to 8 ms); format: functional, Cavia porcellus, Cardiac ventricle; procedure, shortened: as §2
[15] = Cardioprotective effect in Langendorff perfused guinea pig spontaneously beating […] assessed as atrioventicular conduction time at 0.01 uM (RVb = 50 to 55 +/- 1 to 4 ms); format: functional; conditions: Cavia porcellus; procedure, shortened: as §2
[16] = Cardioprotective effect in Langendorff perfused guinea pig spontaneously beating […] assessed as intraventicular conduction time at 1 uM (RVb = 19 to 24 +/- 1 to 2 ms); format: functional; conditions: Cavia porcellus; procedure, shortened: as §2
[17] = Ratio of compound to auinidine for antiarrhythmic activity in sinusoidal alternating current-induced guinea pig left atrium; format: functional, Cavia porcellus, Cardiac atrium
Procedure, shortened: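 The antiarrhythmic EC50 was taken from the ac-arrhythmia threshold rise in 1 Hz-driven guinea pig left atria, using probit analysis.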

[18] = Cardioprotective effect in Langendorff perfused guinea pig spontaneously beating […] assessed as duration of ventricular action potential at 0.01 uM (RVb = 140 to 161 +/- 2 to 8 ms); format: functional, Cavia porcellus, Cardiac ventricle; procedure, shortened: as §2
[19] = Cardioprotective effect in Langendorff perfused guinea pig spontaneously beating […] assessed as atrioventicular conduction time at 10 uM (RVb = 50 to 55 +/- 1 to 4 ms); format: functional; conditions: Cavia porcellus; procedure, shortened: as §2
[20] = Negative chronotropic activity against potassium-induced contraction in guinea pig left atrium assessed as decrease atrial rate; format: functional, tissue-based; conditions: Cavia porcellus, Cardiac atrium
[21] = Cardioprotective effect in Langendorff perfused guinea pig spontaneously beating […] assessed as duration of ventricular action potential at 0.1 uM (RVb = 140 to 161 +/- 2 to 8 ms); format: functional, Cavia porcellus, Cardiac ventricle; procedure, shortened: as §2
[22] = test system: Heart; assay: Cardioprotective effect in Langendorff perfused guinea pig spontaneously beating […] assessed as heart rat at 0.01 uM (RVb = 175 to 190 +/- 5 to 11 bpm); format: functional, Cavia porcellus
[23] = Negative chronotropic activity against potassium-induced contraction in guinea pig left atrium assessed as decrease atrial rate at 50 uM relative to control; format: functional, Cavia porcellus, Cardiac atrium; parameters: scale not given: the % may be the effect or the level left
[24] = Cardioprotective effect in Langendorff perfused guinea pig spontaneously beating […] assessed as atrioventicular conduction time at 1 uM (RVb = 50 to 55 +/- 1 to 4 ms); format: functional; conditions: Cavia porcellus; procedure, shortened: as §2
[25] = Cardioprotective effect in Langendorff perfused guinea pig spontaneously beating […] assessed as atrioventicular conduction time at 0.001 uM (RVb = 50 to 55 +/- 1 to 4 ms); format: functional; conditions: Cavia porcellus; procedure, shortened: as §2
[26] = Antiarrhythmic activity in sinusoidal alternating current-induced guinea pig left atrium assessed as increase in current strength at which extra beats occur measured every 30 mins; format: functional, tissue-based; conditions: Cavia porcellus, Cardiac atrium, 0.5 h; procedure, shortened: as §1
[27] = test system: Heart; assay: Cardioprotective effect in Langendorff perfused guinea pig spontaneously beating […] assessed as heart rat at 0.001 uM (RVb = 175 to 190 +/- 5 to 11 bpm); format: functional, Cavia porcellus
[28] = Cardioprotective effect in Langendorff perfused guinea pig spontaneously beating […] assessed as intraventicular conduction time at 0.001 uM (RVb = 19 to 24 +/- 1 to 2 ms); format: functional; conditions: Cavia porcellus; procedure, shortened: as §2
[29] = test system: Heart; assay: Cardioprotective effect in Langendorff perfused guinea pig spontaneously beating […] assessed as heart rat at 10 uM (RVb = 175 to 190 +/- 5 to 11 bpm); format: functional, Cavia porcellus
[30] = Cardioprotective effect in Langendorff perfused guinea pig spontaneously beating […] assessed as duration of ventricular action potential at 1 uM (RVb = 140 to 161 +/- 2 to 8 ms); format: functional, Cavia porcellus, Cardiac ventricle; procedure, shortened: as §2
[31] = Cardioprotective effect in Langendorff perfused guinea pig spontaneously beating […] assessed as intraventicular conduction time at 10 uM (RVb = 19 to 24 +/- 1 to 2 ms); format: functional; conditions: Cavia porcellus; procedure, shortened: as §2
[32] = test system: Aorta; assay: Vasorelaxant activity in potassium depolarized guinea pig aortic strip assessed as inhibition of calcium-induced contraction at 100 uM; format: functional; conditions: Cavia porcellus
[33] = Antiarrhythmic activity in sinusoidal alternating current-induced guinea pig left atrium assessed as increase in current strength at which extra beats occur at 0.5 uM measured every 30 mins; format: functional, Cavia porcellus, Cardiac atrium; procedure, shortened: as §1
[34] = Negative chronotropic activity against potassium-induced contraction in guinea pig left atrium assessed as decrease atrial rate at 100 uM relative to control; format: functional, Cavia porcellus, Cardiac atrium; parameters: scale not given: the % may be the effect or the level left
[35] = Negative inotropic activity against potassium-induced contraction in guinea pig left atrium assessed as decrease in developed tension at 10 uM relative to control; format: functional, Cavia porcellus, Cardiac atrium; parameters: scale not given: the % may be the effect or the level left
[36] = Antiarrhythmic activity in sinusoidal alternating current-induced guinea pig left atrium assessed as increase in current strength at which extra beats occur at 5 uM measured every 30 mins; format: functional, Cavia porcellus, Cardiac atrium; procedure, shortened: as §1
[37] = […] chronotropic activity against potassium-induced contraction in guinea pig left atrium assessed as decrease atrial rate at 100 uM relative to control; format: functional, Cavia porcellus, Cardiac atrium; parameters: scale not given: the % may be the effect or the level left
[38] = Negative inotropic activity against potassium-induced contraction in guinea pig left atrium assessed as decrease in developed tension at 0.5 uM relative to control; format: functional, Cavia porcellus, Cardiac atrium; parameters: scale not given: the % may be the effect or the level left
[39] = Antiarrhythmic activity in sinusoidal alternating current-induced guinea pig left atrium assessed as increase in current strength at which extra beats occur at 1 uM measured every 30 mins; format: functional, Cavia porcellus, Cardiac atrium; procedure, shortened: as §1
[40] = Negative inotropic activity against potassium-induced contraction in guinea pig left atrium assessed as decrease in developed tension at 5 uM relative to control; format: functional, Cavia porcellus, Cardiac atrium; parameters: scale not given: the % may be the effect or the level left

Question: Which results are given for `Cc1cccc(C)c1NC[C@@H]1CCCN2CCCC[C@H]12`?
Answer: EC50 [1]: 23 nM; Activity [2]: 28%; inhibition at 50 µM [3]: 27%; Activity [4]: 40%; Activity [5]: 75%

Question: With `Cc1cccc(C)c1NCC[C@@H]1CCCN2CCCC[C@H]12` as the molecule, how does the intraventricular conduction time [6] read?
Answer: 20 ms

Question: What about the Activity [7] of the same molecule?
Answer: 208%

Question: What about the Activity [8] of the same molecule?
Answer: 142 bpm

Question: What about the Activity [9] of the same molecule?
Answer: 89%

Question: And the intraventricular conduction time [10]?
Answer: 19 ms

Question: What about the Activity [11] of the same molecule?
Answer: 163 bpm

Question: What about the Activity [12] of the same molecule?
Answer: 175 ms

Question: And the AV conduction time [13]?
Answer: 57 ms

Question: What about the Activity [14] of the same molecule?
Answer: 154 ms

Question: What about the AV conduction time [15] of the same molecule?
Answer: 56 ms

Question: What about the EC50 [1] of the same molecule?
Answer: 340 nM

Question: What about the intraventricular conduction time [16] of the same molecule?
Answer: 20 ms

Question: And the Ratio [17]?
Answer: 3

Question: And the Activity [18]?
Answer: 157 ms

Question: What about the inhibition at 50 µM [3] of the same molecule?
Answer: 28%

Question: What about the AV conduction time [19] of the same molecule?
Answer: 59 ms

Question: What about the EC50 [20] of the same molecule?
Answer: 6890 nM

Question: What about the Activity [21] of the same molecule?
Answer: 160 ms

Question: What about the Activity [22] of the same molecule?
Answer: 171 bpm

Question: And the Activity [23]?
Answer: 72%

Question: And the AV conduction time [24]?
Answer: 58 ms

Question: What about the AV conduction time [25] of the same molecule?
Answer: 53 ms

Question: And the EC50 [26]?
Answer: 460 nM

Question: What about the Activity [27] of the same molecule?
Answer: 182 bpm

Question: And the intraventricular conduction time [28]?
Answer: 19 ms

Question: And the Activity [29]?
Answer: 136 bpm

Question: And the Activity [30]?
Answer: 170 ms

Question: And the intraventricular conduction time [31]?
Answer: 21 ms

Question: With `O=C(Cn1nc2ccccc2n1)NC[C@@H]1CCCN2CCCC[C@H]12` as the molecule, how does the inhibition at 100 µM [32] read?
Answer: 4%

Question: What about the Activity [9] of the same molecule?
Answer: 98%

Question: And the Activity [33]?
Answer: 26%

Question: What about the EC50 [1] of the same molecule?
Answer: 35 nM

Question: What about the Activity [34] of the same molecule?
Answer: 34%

Question: For `O=C(Cn1nc2ccc(Cl)cc2n1)NC[C@@H]1CCCN2CCCC[C@H]12`, which inhibition at 100 µM [32] is on record?
Answer: 26%

Question: And the Activity [35]?
Answer: 92%

Question: What about the EC50 [1] of the same molecule?
Answer: 74 nM

Question: And the Activity [36]?
Answer: 28%

Question: What about the Activity [34] of the same molecule?
Answer: 27%

Question: For `COc1cc(C(=O)NC[C@@H]2CCCN3CCCC[C@H]23)cc(OC)c1OC`, which inhibition at 100 µM [32] is on record?
Answer: 7%

Question: And the Activity [37]?
Answer: 11%

Question: What about the EC50 [1] of the same molecule?
Answer: 17 nM

Question: And the Activity [38]?
Answer: 79%

Question: And the Activity [2]?
Answer: 56%

Question: And the EC50 [26]?
Answer: 2620 nM

Question: With `COc1ccc2c(c1)nc(Cc1ccccc1)c(=O)n2C[C@H]1CCCN2CCCC[C@@H]12` as the molecule, how does the EC50 [1] read?
Answer: 110 nM

Question: And the inhibition at 50 µM [3]?
Answer: 18%

Question: And the Activity [4]?
Answer: 62%

Question: What about the EC50 [20] of the same molecule?
Answer: 2750 nM

Question: And the Activity [39]?
Answer: 14%

Question: What about the Activity [40] of the same molecule?
Answer: 86%
